Experimental data as given in ChEMBL document CHEMBL1126564, “Synthesis and antimicrobial evaluation of a series of 7-[3-amino (or aminomethyl)-4-aryl (or cyclopropyl)-1-pyrrolidinyl]-4-quinolone- and -1,8-naphthyridone-3-carboxylic acids” (1993).
Values after ≈ are worked out from the molar mass of the structure shown.

Columns and labels:
Type in all cases: functional
Enterococcus faecalis = assay: Minimum inhibitory concentration against […] MGH-2
Method in brief: (§1)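 Standard microdilution method against a panel of five Gram-negative and five Gram-positive bacterial strains. The MIC (µg/mL) was recorded for each strain.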

Enterobacter cloacae = assay: Minimum inhibitory concentration against […] MA-2646; method in brief: as §1
Staphylococcus aureus [1] = assay: Minimum inhibitory concentration against Staphylococcus aureus UC-76; method in brief: as §1
Escherichia coli = assay: Minimum inhibitory concentration against Escherichia coli Vogel; method in brief: as §1
Streptococcus pyogenes = assay: Minimum inhibitory concentration against Streptococcus pyogenes C-203; method in brief: as §1
Providencia rettgeri = assay: Minimum inhibitory concentration against Providencia rettgeri M-1771; method in brief: as §1
Pseudomonas aeruginosa = assay: Minimum inhibitory concentration against Pseudomonas aeruginosa UI-18; method in brief: as §1
Klebsiella pneumoniae = assay: Minimum inhibitory concentration against Klebsiella pneumoniae MGH-2; method in brief: as §1
Staphylococcus aureus [2] = assay: Minimum inhibitory concentration against Staphylococcus aureus H-228; method in brief: as §1
Streptococcus pneumoniae = assay: Minimum inhibitory concentration against Streptococcus pneumoniae SV-1; method in brief: as §1
[3] = Enterococcus faecalis, read-out: MIC
[4] = Enterobacter cloacae, read-out: MIC
[5] = Staphylococcus aureus, read-out: MIC
[6] = Escherichia coli, read-out: MIC
[7] = Streptococcus pyogenes, read-out: MIC
[8] = Providencia rettgeri, read-out: MIC
[9] = Pseudomonas aeruginosa, read-out: MIC
[10] = Klebsiella pneumoniae, read-out: MIC
[11] = Streptococcus pneumoniae, read-out: MIC

| SMILES | MIC (Enterococcus faecalis; [3]) [µg/mL] | MIC (Enterobacter cloacae; [4]) [µg/mL] | MIC (Staphylococcus aureus [1]; [5]) [µg/mL] | MIC (Escherichia coli; [6]) [µg/mL] | MIC (Streptococcus pyogenes; [7]) [µg/mL] | MIC (Providencia rettgeri; [8]) [µg/mL] | MIC (Pseudomonas aeruginosa; [9]) [µg/mL] | MIC (Klebsiella pneumoniae; [10]) [µg/mL] | MIC (Staphylococcus aureus [2]; [5]) [µg/mL] | MIC (Streptococcus pneumoniae; [11]) [µg/mL] | MIC (Enterococcus faecalis) [µg/mL] | MIC (Enterobacter cloacae) [µg/mL] | MIC (Staphylococcus aureus [1]) [µg/mL] | MIC (Escherichia coli) [µg/mL] | MIC (Streptococcus pyogenes) [µg/mL] | MIC (Providencia rettgeri) [µg/mL] | MIC (Pseudomonas aeruginosa) [µg/mL] | MIC (Klebsiella pneumoniae) [µg/mL] | MIC (Staphylococcus aureus [2]) [µg/mL] | MIC (Streptococcus pneumoniae) [µg/mL] |
| --- | --- | --- | --- | --- | --- | --- | --- | --- | --- | --- | --- | --- | --- | --- | --- | --- | --- | --- | --- | --- |
| COC(=O)c1ccc(C2CN(c3nc4c(cc3F)c(=O)c(C(=O)O)cn4C3CC3)CC2N)cc1 (trans isomer) | 0.4 (≈ 0.858 µM) | 0.4 (≈ 0.858 µM) | 0.1 (≈ 0.214 µM) | 0.4 (≈ 0.858 µM) | 0.8 (≈ 1.72 µM) | 0.8 (≈ 1.72 µM) | 3.1 (≈ 6.65 µM) | 0.4 (≈ 0.858 µM) | 0.2 (≈ 0.429 µM) | 0.8 (≈ 1.72 µM) |  |  |  |  |  |  |  |  |  |  |
| NCc1cccc(C2CN(c3nc4c(cc3F)c(=O)c(C(=O)O)cn4C3CC3)CC2CN)c1 (trans isomer) | 1.6 (≈ 3.54 µM) | 3.1 (≈ 6.87 µM) | 0.8 (≈ 1.77 µM) | 3.1 (≈ 6.87 µM) | 0.2 (≈ 0.443 µM) | 6.3 (≈ 14 µM) | 12.5 (≈ 27.7 µM) | 3.1 (≈ 6.87 µM) | 3.1 (≈ 6.87 µM) | 0.8 (≈ 1.77 µM) |  |  |  |  |  |  |  |  |  |  |
| COc1ccc(C2CN(c3c(F)cc4c(=O)c(C(=O)O)cn(C5CC5)c4c3F)CC2N)cc1 (trans isomer) | 0.1 (≈ 0.22 µM) | 0.1 (≈ 0.22 µM) | 0.013 (≈ 0.0285 µM) | 0.1 (≈ 0.22 µM) | 0.05 (≈ 0.11 µM) | 0.4 (≈ 0.878 µM) | 1.6 (≈ 3.51 µM) | 0.2 (≈ 0.439 µM) | 0.025 (≈ 0.0549 µM) | 0.05 (≈ 0.11 µM) |  |  |  |  |  |  |  |  |  |  |
| NCc1cccc(C2CN(c3c(F)cc4c(=O)c(C(=O)O)cn(C5CC5)c4c3F)CC2CN)c1 (trans isomer) | 0.8 (≈ 1.71 µM) | 1.6 (≈ 3.42 µM) | 0.2 (≈ 0.427 µM) | 1.6 (≈ 3.42 µM) | 0.1 (≈ 0.213 µM) | 3.1 (≈ 6.62 µM) | 6.3 (≈ 13.4 µM) | 1.6 (≈ 3.42 µM) | 1.6 (≈ 3.42 µM) | 0.2 (≈ 0.427 µM) |  |  |  |  |  |  |  |  |  |  |
| Nc1c(F)c(N2CC(N)C(c3ccccc3)C2)c(F)c2c1c(=O)c(C(=O)O)cn2C1CC1 (stereo not given) | 0.05 (≈ 0.114 µM) | 0.025 (≈ 0.0568 µM) | 0.006 (≈ 0.0136 µM) | 0.025 (≈ 0.0568 µM) | 0.1 (≈ 0.227 µM) | 0.1 (≈ 0.227 µM) | 0.8 (≈ 1.82 µM) | 0.05 (≈ 0.114 µM) | 0.013 (≈ 0.0295 µM) | 0.05 (≈ 0.114 µM) |  |  |  |  |  |  |  |  |  |  |
| NCC1CN(c2nc3c(cc2F)c(=O)c(C(=O)O)cn3C2CC2)CC1c1ccc(N)cc1 (cis isomer) | 0.1 (≈ 0.229 µM) | 0.2 (≈ 0.457 µM) | 0.025 (≈ 0.0571 µM) | 0.2 (≈ 0.457 µM) | 0.05 (≈ 0.114 µM) | 0.8 (≈ 1.83 µM) | 1.6 (≈ 3.66 µM) | 0.4 (≈ 0.914 µM) | 0.2 (≈ 0.457 µM) | 0.05 (≈ 0.114 µM) |  |  |  |  |  |  |  |  |  |  |

More lines, now with the values ahead:

| MIC (Enterococcus faecalis; [3]) [µg/mL] | MIC (Enterobacter cloacae; [4]) [µg/mL] | MIC (Staphylococcus aureus [1]; [5]) [µg/mL] | MIC (Escherichia coli; [6]) [µg/mL] | MIC (Streptococcus pyogenes; [7]) [µg/mL] | MIC (Providencia rettgeri; [8]) [µg/mL] | MIC (Pseudomonas aeruginosa; [9]) [µg/mL] | MIC (Klebsiella pneumoniae; [10]) [µg/mL] | MIC (Staphylococcus aureus [2]; [5]) [µg/mL] | MIC (Streptococcus pneumoniae; [11]) [µg/mL] | MIC (Enterococcus faecalis) [µg/mL] | MIC (Enterobacter cloacae) [µg/mL] | MIC (Staphylococcus aureus [1]) [µg/mL] | MIC (Escherichia coli) [µg/mL] | MIC (Streptococcus pyogenes) [µg/mL] | MIC (Providencia rettgeri) [µg/mL] | MIC (Pseudomonas aeruginosa) [µg/mL] | MIC (Klebsiella pneumoniae) [µg/mL] | MIC (Staphylococcus aureus [2]) [µg/mL] | MIC (Streptococcus pneumoniae) [µg/mL] | SMILES |
| --- | --- | --- | --- | --- | --- | --- | --- | --- | --- | --- | --- | --- | --- | --- | --- | --- | --- | --- | --- | --- |
| 0.4 (≈ 0.888 µM) | 0.8 (≈ 1.78 µM) | 0.1 (≈ 0.222 µM) | 0.4 (≈ 0.888 µM) | 0.4 (≈ 0.888 µM) | 1.6 (≈ 3.55 µM) | 6.3 (≈ 14 µM) | 0.8 (≈ 1.78 µM) | 0.2 (≈ 0.444 µM) | 0.4 (≈ 0.888 µM) |  |  |  |  |  |  |  |  |  |  | CC(C)c1ccc(C2CN(c3nc4c(cc3F)c(=O)c(C(=O)O)cn4C3CC3)CC2N)cc1 (trans isomer) |
| 0.025 (≈ 0.0532 µM) | 0.1 (≈ 0.213 µM) | 0.006 (≈ 0.0128 µM) | 0.1 (≈ 0.213 µM) | 0.025 (≈ 0.0532 µM) | 0.2 (≈ 0.426 µM) | 0.8 (≈ 1.7 µM) | 0.2 (≈ 0.426 µM) | 0.025 (≈ 0.0532 µM) | 0.013 (≈ 0.0277 µM) |  |  |  |  |  |  |  |  |  |  | NCC1CN(c2c(F)c(N)c3c(=O)c(C(=O)O)cn(C4CC4)c3c2F)CC1c1ccc(N)cc1 (trans isomer) |
| 0.4 (≈ 0.827 µM) | 0.4 (≈ 0.827 µM) | 0.05 (≈ 0.103 µM) | 0.4 (≈ 0.827 µM) | 0.4 (≈ 0.827 µM) | 1.6 (≈ 3.31 µM) | 3.1 (≈ 6.41 µM) | 0.8 (≈ 1.65 µM) | 0.1 (≈ 0.207 µM) | 0.4 (≈ 0.827 µM) |  |  |  |  |  |  |  |  |  |  | COC(=O)c1ccc(C2CN(c3c(F)cc4c(=O)c(C(=O)O)cn(C5CC5)c4c3F)CC2N)cc1 (stereo not given) |
| 0.1 (≈ 0.269 µM) | 0.1 (≈ 0.269 µM) | ≤ 0.025 | 0.05 (≈ 0.135 µM) | 0.1 (≈ 0.269 µM) | 0.1 (≈ 0.269 µM) | 0.8 (≈ 2.15 µM) | 0.05 (≈ 0.135 µM) | 0.1 (≈ 0.269 µM) | 0.1 (≈ 0.269 µM) |  |  |  |  |  |  |  |  |  |  | NC1CN(c2cc3c(cc2F)c(=O)c(C(=O)O)cn3C2CC2)CC1C1CC1 (stereo not given) |
| 0.1 (≈ 0.213 µM) | 0.2 (≈ 0.427 µM) | 0.013 (≈ 0.0277 µM) | 0.2 (≈ 0.427 µM) | 0.1 (≈ 0.213 µM) | 0.4 (≈ 0.854 µM) | 3.1 (≈ 6.62 µM) | 0.2 (≈ 0.427 µM) | 0.025 (≈ 0.0534 µM) | 0.1 (≈ 0.213 µM) |  |  |  |  |  |  |  |  |  |  | CN(C)c1ccc(C2CN(c3c(F)cc4c(=O)c(C(=O)O)cn(C5CC5)c4c3F)CC2N)cc1 (stereo not given) |
| 0.013 (≈ 0.0303 µM) | 0.05 (≈ 0.116 µM) | 0.003 (≈ 0.00699 µM) | 0.05 (≈ 0.116 µM) | 0.013 (≈ 0.0303 µM) | 0.1 (≈ 0.233 µM) | 0.4 (≈ 0.931 µM) | 0.1 (≈ 0.233 µM) | 0.025 (≈ 0.0582 µM) | 0.006 (≈ 0.014 µM) |  |  |  |  |  |  |  |  |  |  | NCC1CN(c2c(F)cc3c(=O)c(C(=O)O)cn(C4CC4)c3c2F)CC1c1ccco1 (stereo not given) |
|  |  |  |  |  |  |  |  |  |  | 0.1 (≈ 0.229 µM) | 0.2 (≈ 0.457 µM) | 0.05 (≈ 0.114 µM) | 0.2 (≈ 0.457 µM) | 0.05 (≈ 0.114 µM) | 0.4 (≈ 0.914 µM) | 1.6 (≈ 3.66 µM) | 0.2 (≈ 0.457 µM) | 0.4 (≈ 0.914 µM) | 0.05 (≈ 0.114 µM) | NCC1CN(c2nc3c(cc2F)c(=O)c(C(=O)O)cn3C2CC2)CC1c1ccc(N)cc1 (trans isomer) |
| 0.1 (≈ 0.236 µM) | 0.1 (≈ 0.236 µM) | 0.1 (≈ 0.236 µM) | 0.1 (≈ 0.236 µM) | 0.2 (≈ 0.471 µM) | 0.4 (≈ 0.942 µM) | 1.6 (≈ 3.77 µM) | 0.2 (≈ 0.471 µM) | 0.4 (≈ 0.942 µM) | 0.2 (≈ 0.471 µM) |  |  |  |  |  |  |  |  |  |  | NC1CN(c2nc3c(cc2F)c(=O)c(C(=O)O)cn3C2CC2)CC1c1ccc(O)cc1 (trans isomer) |
